Data set [1] can be described thus: Drug distribution in wild type BL/6J mouse eyes measured at 380 nM, IP administered single dose per eye after 3 hrs by LC-MS/MS electrospray ionization fragmentation spectra method. The data set is classed as ADME, tissue-based. The note with it: in vivo, 0.38 µM. Summed up: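 Eight-week-old BL/6J mice got one i.p. dose of 380 nmol in 50 μL DMSO and were sacrificed at 3 h, 1 day or 7 days. Both eyes were homogenized in acetonitrile, and the extract was dried and reconstituted in 50% methanol/water. Analysis was by C18 LC-MS/MS with ESI and a formic acid/acetonitrile gradient.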

Data set [2] can be described thus: Drug distribution in wild type BL/6J mouse eyes measured at 380 nM, IP administered single dose per eye after 7 days by LC-MS/MS electrospray ionization fragmentation spectra method. Type of data set: ADME, tissue-based. The settings on record: in vivo, 168 h, 0.38 µM, time 7 day. The method, boiled down: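 Eight-week-old BL/6J mice got one i.p. dose of 380 nmol in 50 μL DMSO and were sacrificed at 3 h, 1 day or 7 days. Both eyes were homogenized in acetonitrile, and the extract was dried and reconstituted in 50% methanol/water. Analysis was by C18 LC-MS/MS with ESI and a formic acid/acetonitrile gradient. The transition monitored was water loss (−18 Da), or −47 Da for one analog.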

Data set [3] concerns the target Retinoid isomerohydrolase (Bos taurus, UniProt Q28175). In words: Inhibition of RPE65 in bovine retinal pigment epithelium microsomes assessed as decrease of 11-cis-retinol using trans-retinol measured after 1 hr by normal phase HPLC analysis. Also noted: species or system Retina, Microsome.

Molecules are shown by their SMILES. pIC50: −log10 of the molar value.

Chain of Retinoid isomerohydrolase (Q28175 whole entry): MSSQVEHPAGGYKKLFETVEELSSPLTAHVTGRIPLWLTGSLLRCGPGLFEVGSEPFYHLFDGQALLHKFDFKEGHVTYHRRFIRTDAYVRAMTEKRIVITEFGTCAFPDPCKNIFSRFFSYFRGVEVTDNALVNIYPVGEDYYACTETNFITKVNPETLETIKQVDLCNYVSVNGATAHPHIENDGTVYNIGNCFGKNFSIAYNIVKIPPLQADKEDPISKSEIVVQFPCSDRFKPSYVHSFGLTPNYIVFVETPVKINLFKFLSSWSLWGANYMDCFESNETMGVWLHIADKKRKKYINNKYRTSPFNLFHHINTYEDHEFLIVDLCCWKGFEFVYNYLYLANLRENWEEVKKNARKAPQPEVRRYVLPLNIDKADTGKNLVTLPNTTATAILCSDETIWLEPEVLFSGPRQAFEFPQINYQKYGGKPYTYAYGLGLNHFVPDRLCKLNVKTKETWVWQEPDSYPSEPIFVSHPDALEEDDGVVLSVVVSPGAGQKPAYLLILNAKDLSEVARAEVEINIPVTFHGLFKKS

On to `NCCC(O)c1cccc(OCC2CCC(F)(F)CC2)c1` (centres undefined), for which the values for the Drug uptake in data set [1] and in data set [2] were 176 pmol and 21 pmol, respectively.
Turning to `CCCC(CCC)COc1cc([C@H](O)CCN)ccc1F`, the Drug uptake entry in data set [1] is on record as “Not Active”.
For `NCCC(O)c1ccc(F)c(OCC2CCCCC2)c1` (centres undefined), in data set [1], the Drug uptake result is “Not Active”.
In the case of `CCCC(CCC)COc1cccc(C(O)CCN)c1F` (racemic), the pIC50 in data set [3] was 6.54.
Same read-out and setting: next, `CCCC(CCC)COc1cc(F)cc(C(O)CCN)c1` (racemic; 25): 6.53; `CCCC(CCC)COc1cc(F)cc(C(O)CCN)c1` (racemic; 26): 6.74.
Still for that read-out and setting: then `CCCC(CCC)COc1ccc(F)c(C(O)CCN)c1` (racemic; 27), with 6.80.
Still for that read-out and setting: then `CCCC(CCC)COc1ccc(F)c(C(O)CCN)c1` (racemic; 28), with 6.88.

As a reminder, the pIC50 is −log10 of the IC50, conventionally taken in molar units.

Source of the values: ChEMBL document CHEMBL5032497, “Rational Alteration of Pharmacokinetics of Chiral Fluorinated and Deuterated Derivatives of Emixustat for Retinal Therapy” (J Med Chem, 2021).
